The source of these data is ChEMBL document CHEMBL3351997, “Synthesis of novel tylophorine derivatives and evaluation of their anti-inflammatory activity” (ACS Med Chem Lett, 2014).

pIC50: −log10 of the molar value.

The test system of data set [1] is RAW264.7. As to the kind of experiment: Antiinflammatory activity against mouse RAW264.7 cells assessed as inhibition of LPS-induced TNFalpha production after 6 hrs by ELISA. The class given is functional, cell-based. As to conditions: RAW264.7, 6 h.
For data set [2], the system named is RAW264.7. As to the kind of experiment: Cytotoxicity against mouse RAW264.7 cells after 48 hrs by MTT assay. The class given is cell-based. The following applies: RAW264.7, 48 h. In short, it runs like this:
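Raw 264.7 murine macrophages were cultured with a range of compound concentrations for 48 h, with vehicle-treated cells as control. The 50% cytotoxic concentration (CC50) was determined, with values representative of three experiments.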

A short description of data set [3]: Antiinflammatory activity against BALB/c mouse splenocytes assessed as inhibition of LPS-induced TNFalpha production after 24 hrs by ELISA. The class given is functional, cell-based. The following applies: Splenocyte. Summed up: (§1)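 Splenocytes from BALB/c mice were cultured with LPS (100 ng/mL) plus compound for 4 h or 24 h. TNF-α in the supernatants was measured by ELISA. Values are mean ± SD of at least three independent experiments, each run in duplicate.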

Data set [4] in a line: Antiinflammatory activity against BALB/c mouse splenocytes assessed as inhibition of LPS-induced TNFalpha production after 4 hrs by ELISA. Format: functional, cell-based. As to conditions: Splenocyte. In short, it runs like this:
as §1

Data set [5] relates to T-cell. Briefly: Induction of Foxp3 expression in B6 Foxp3-GFP mouse CD4-positive T cells assessed as increase in iTregs at 100 nM after 3 days by flow cytometry. Format: functional. In short, it runs like this:
(§2)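 Naive CD4+ T cells were sorted from B6 Foxp3-GFP reporter mice and cultured with compound plus TGF-β (5 ng/mL) for 3 days. Harvested cells were read by flow cytometry as the percentage of GFP+ (Foxp3+) iTregs. Values are mean ± SD of at least three independent experiments, each run in duplicate.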

Data set [6] has as its system T-cell. Briefly: Inhibition of Foxp3 expression in B6 Foxp3-GFP mouse CD4-positive T cells assessed as iTregs at 100 nM after 3 days by flow cytometry. The class given is functional. As to conditions: for inhibition at 0.1 µM: Mus musculus, T-cell, 72 h. In short, it runs like this:
as §2

The test system of data set [7] is T-cell. Briefly: Induction of Foxp3 expression in B6 Foxp3-GFP mouse CD4-positive T cells assessed as increase in iTregs at 1 uM after 3 days by flow cytometry. The class given is functional. In short, it runs like this: as §2
The subject of data set [8] is T-cell. As to the kind of experiment: Induction of Foxp3 expression in B6 Foxp3-GFP mouse CD4-positive T cells at 10 nM after 3 days by flow cytometry in presence of 5 ng/ml TGF-beta (reference value: 37.15 %). Format: functional. Summed up: as §2
Data set [9] relates to T-cell. Briefly: Induction of Foxp3 expression in B6 Foxp3-GFP mouse CD4-positive T cells at 1 nM after 3 days by flow cytometry in presence of 5 ng/ml TGF-beta. The class given is functional. Summed up:
as §2

In data set [10] the test system is T-cell. As to the kind of experiment: Induction of Foxp3 expression in B6 Foxp3-GFP mouse CD4-positive T cells at 1 uM after 3 days by flow cytometry in presence of 5 ng/ml TGF-beta (reference value: 37.15 %). Format: functional. Summed up: as §2
Data set [11] has as its system T-cell. As to the kind of experiment: Induction of Foxp3 expression in B6 Foxp3-GFP mouse CD4-positive T cells at 1 nM after 3 days by flow cytometry in presence of 5 ng/ml TGF-beta (reference value: 37.15 %). The class given is functional. In short, it runs like this:
as §2

Data set [12] deals with T-cell. Briefly: Induction of Foxp3 expression in B6 Foxp3-GFP mouse CD4-positive T cells at 100 nM after 3 days by flow cytometry in presence of 5 ng/ml TGF-beta (reference value: 37.15 %). The class given is functional. Summed up: as §2
In data set [13] the test system is RAW264.7. As to the kind of experiment: Cytotoxicity against mouse RAW264.7 cells assessed as cell death at 1 uM after 48 hrs by MTT assay. The class given is cell-based. As to conditions: raw264.7, 48 h.
A short description of data set [14]: Solubility of the compound in DMSO. The class given is physicochemical.
Data set [15] in a line: Solubility of the compound in water. Format: physicochemical. The following applies: buffer.

Regarding `COc1cc2c3c(c4cc(OC)c(OC)cc4c2cc1OC)[C@@H](O)[C@H]1CCCN1C3`, the pIC50 in the data set with RAW264.7 [1] was 6.62; in the data set with RAW264.7 [2] it was 6.62; in data set [3], 6.11; in data set [4] it was 6.88. Besides, in the data set with T-cell [5], the Activity was 12%.

As for `COc1cc2c3c(c4cc(OC)c(OC)cc4c2cc1OC)[C@H](O)[C@H]1CCCN1C3`, the negative-log IC50 (pIC50) with RAW264.7 [1] was 6.09; with RAW264.7 [2], 5.93; in data set [3], 6.02; in [4], 6.21. In addition, in the data set with T-cell [5], the Activity was 5%.

For the molecule `CC1(C)C2CC[C@]1(S(=O)(=O)O)C(=O)C2.COc1cc2c3c(c4cc(OC)c(OC)cc4c2cc1OC)CN1CCCC1C3` (centres undefined), the pIC50 was 7.57 in the data set with RAW264.7 [1], 7.48 in the data set with RAW264.7 [2], 6.47 in [3] and 7.52 in [4]. Also, the inhibition at 0.1 µM in the data set with T-cell [6] was found to be 2%.

Regarding `COc1cc(/C=C/C(=O)O)ccc1O.COc1cc2c3c(c4cc(OC)c(OC)cc4c2cc1OC)CN1CCCC1C3` (centres undefined), the pIC50 in the data set with RAW264.7 [1] was 6.87; with RAW264.7 [2], 7.03; in data set [3], 6.48; in data set [4], 6.67. Further, the Activity in the data set with T-cell [5] is recorded as 0.8%.

As to `COc1cc2c3c(c4cc(OC)c(OC)cc4c2cc1OC)CN1CCCC1C3.O=C(O)c1cc(S(=O)(=O)O)ccc1O` (centres undefined), the pIC50 was 6.55 in the data set with RAW264.7 [1], 6.80 in the data set with RAW264.7 [2], 6.80 in data set [3] and 6.68 in data set [4]. The Activity in the data set with T-cell [5] worked out at 29%.

`COc1cc2cc(CN3CCC[C@H]3CO)c3cc(OC)c(OC)cc3c2cc1OC`: the pIC50 with RAW264.7 [1] was 3.51; in the data set on RAW264.7 [2], 3.37; in data set [3], 3.52; in data set [4], 3.58. Also, the Activity with T-cell [7] was found to be 0.2%.

`COC(=O)[C@@H]1CCCN1C(=O)c1cc2cc(OC)c(OC)cc2c2cc(OC)c(OC)cc12`: the pIC50 with RAW264.7 [1] is 3.66; in the data set with RAW264.7 [2] it was 3.49; in data set [3], 3.44; in [4] it was 3.68. Further, in the data set with T-cell [7], the Activity came to 5%.

Take `COc1cc2cc(CN3CCCCC3C(=O)O)c3cc(OC)c(OC)cc3c2cc1OC` (centres undefined): the pIC50 in the data set on RAW264.7 [1] is 3.45; in the data set on RAW264.7 [2], 3.45; in data set [3], 3.41; in data set [4] it was 3.53. Also, the Activity with T-cell [7] amounted to 0.7%.

Turning to `COC(=O)C1CCCCN1C(=O)c1cc2cc(OC)c(OC)cc2c2cc(OC)c(OC)cc12` (centres undefined), the negative logarithm of the IC50 (pIC50) is 3.64 in the data set on RAW264.7 [1], 3.94 in the data set on RAW264.7 [2], 3.48 in [3] and 3.52 in data set [4]. Besides, the Activity with T-cell [7] is recorded as 7%.

In the case of `COc1cc2cc(CN3CCC[C@H]3C(=O)O)c3cc(OC)c(OC)cc3c2cc1OC`, the pIC50 in the data set on RAW264.7 [1] is 3.70; in the data set with RAW264.7 [2], 3.38; in data set [3] it was 3.64; in data set [4], 3.63. In addition, the Activity in the data set on T-cell [7] is 2%.

On to `COC(=O)[C@@H]1CCCN1Cc1cc2cc(OC)c(OC)cc2c2cc(OC)c(OC)cc12`, for which the pIC50 was 3.67 in the data set with RAW264.7 [1], 3.33 in the data set on RAW264.7 [2], 3.56 in data set [3] and 3.82 in data set [4]. Also, the Activity in the data set on T-cell [7] was determined as 19%.

With `COc1cc2cc(CN3CCCCC3CO)c3cc(OC)c(OC)cc3c2cc1OC` (centres undefined), the pIC50 in the data set with RAW264.7 [1] was 4.39; with RAW264.7 [2] it was 3.29; in data set [3], 4.04; in data set [4], 4.42. Besides, the Activity came out at 41.25% with T-cell [8]; 100% in the data set with T-cell [9]; 73.94% in the data set with T-cell [10]; 40.42% in the data set on T-cell [11]; 41% in the data set with T-cell [7]; 51.92% in the data set on T-cell [12].

For the molecule `COc1cc2cc(CN3CCC(O)CC3)c3cc(OC)c(OC)cc3c2cc1OC`, the pIC50 is 3.64 with RAW264.7 [1], 3.88 in the data set on RAW264.7 [2], 3.56 in data set [3] and 3.58 in data set [4]. In addition, the Activity in the data set on T-cell [7] turned out to be 5%.

Take `COC(=O)CCCCCNC(=O)c1cc2cc(OC)c(OC)cc2c2cc(OC)c(OC)cc12`: the pIC50 with RAW264.7 [1] is 3.62; in the data set on RAW264.7 [2], 3.37; in data set [3], 3.59; in data set [4] it was 3.81. Besides, the Activity in the data set with T-cell [7] was found to be 16%.

As for `COc1cc2cc(C(=O)NCCCCCCO)c3cc(OC)c(OC)cc3c2cc1OC`, the pIC50 was 3.63 in the data set with RAW264.7 [1], 3.52 with RAW264.7 [2], 3.50 in data set [3] and 3.60 in data set [4]. In addition, in the data set with T-cell [7], the Activity turned out to be 7%.

For `COC(=O)CCCCCNCc1cc2cc(OC)c(OC)cc2c2cc(OC)c(OC)cc12`, the pIC50 with RAW264.7 [1] was 3.64; in the data set with RAW264.7 [2], 3.29; in data set [3], 3.67; in [4], 3.94. In the data set with T-cell [7], the Activity was 47%.

Turning to `COc1cc2c3c(c4cc(OC)c(OC)cc4c2cc1OC)[C@H](O)[C@@H]1CCCN1C3`, the Activity result is listed as “Toxic” with RAW264.7 [13], 40% in the data set on T-cell [12] and 39% with T-cell [5]. Besides, the pIC50 in the data set with RAW264.7 [1] was 7.44; with RAW264.7 [2] it was 7.28; in data set [3] it was 7.01; in [4], 7.70. For the same molecule, the solubility result in [14] is reported as “soluble”.

As to `COc1cc2c3c(c4cc(OC)c(OC)cc4c2cc1OC)[C@@H](O)[C@@H]1CCCN1C3`, the pIC50 was 6.46 in the data set on RAW264.7 [1], 5.98 in the data set on RAW264.7 [2], 5.89 in data set [3] and 6.43 in data set [4]. For the same molecule, the Activity in the data set on T-cell [5] is 29%.

Regarding `COc1cc2c3c(c4cc(OC)c(OC)cc4c2cc1OC)CN1CCCC1C3` (racemic) [(+/-)-TYLOPHORINE], the “inhibition (INH)” value in the data set with T-cell [6] is 34%.

As for `COc1cc2c3c(c4cc(OC)c(OC)cc4c2cc1OC)CN1CCC[C@H]1C3` [(S)-TYLOPHORINE], the inhibition at 0.1 µM in the data set with T-cell [6] came to 44%.

On to `COc1cc2c3c(c4cc(OC)c(OC)cc4c2cc1OC)CN1CCCC1C3.O=C(O)CC(O)C(=O)O` (centres undefined) [TYLOPHORINE 2-HYDROXYSUCCINIC ACID SALT], for which the solubility result in data set [15] is on record as “soluble”.

Regarding `COc1cc2c3c(c4cc(OC)c(OC)cc4c2cc1OC)CN1CCCC1C3.O=C(O)c1ccccc1` (centres undefined) [TYLOPHORINE BENZOIC ACID SALT], the “inhibition (INH)” value in the data set with T-cell [6] is on record as 1%.

As to `COc1cc2c3c(c4cc(OC)c(OC)cc4c2cc1OC)CN1CCCC1C3.I` (centres undefined) [TYLOPHORINE HYDROIODIDE], the “inhibition (INH)” value with T-cell [6] amounted to 12%.

As for `COc1cc2c3c(c4cc(OC)c(OC)cc4c2cc1OC)CN1CCCC1C3.Nc1ccc(S(=O)(=O)O)cc1` (centres undefined) [TYLOPHORINE P-AMINOBENZENESULFONIC ACID SALT], the pIC50 was 6.61 in the data set with RAW264.7 [1], 6.76 in the data set with RAW264.7 [2], 6.71 in data set [3] and 6.67 in data set [4]. In addition, the inhibition at 0.1 µM in the data set on T-cell [6] is 3%.

Consider `COc1cc2c3c(c4cc(OC)c(OC)cc4c2cc1OC)CN1CCCC1C3.O=C(O)c1ccc(O)cc1` (centres undefined) [TYLOPHORINE P-HYDROXYBENZOIC ACID SALT], for which the pIC50 in the data set with RAW264.7 [1] was 6.29; with RAW264.7 [2], 6.19; in data set [3], 6.01; in data set [4], 6.12. Moreover, the inhibition at 0.1 µM in the data set with T-cell [6] worked out at 5%.

As for `COc1cc2c3c(c4cc(OC)c(OC)cc4c2cc1OC)CN1CCCC1C3.O=C(O)c1ccccc1O` (centres undefined) [TYLOPHORINE SALICYLIC ACID SALT], the “inhibition (INH)” value in the data set with T-cell [6] was 4%.
